In ChEMBL document CHEMBL1944556, “Natural Product Based 6-Hydroxy-2,3,4,6-tetrahydropyrrolo[1,2-a]pyrimidinium Scaffold as A New Antifungal Template” (ACS Med Chem Lett, 2011):
Converted amounts (≈) assume the structure as drawn. The source made the active and inactive calls. No cut-off for these calls is given here.

Columns and labels:
Vero = assay: Cytotoxicity against african green monkey Vero cells; assay type: cell-based; conditions: Chlorocebus sabaeus
Cryptococcus neoformans [1] = assay: Antifungal activity against Cryptococcus neoformans ATCC 66031; assay type: functional
[2] = tested on: Cryptococcus bacillisporus; assay: Antifungal activity against fluconazole-resistant Cryptococcus gattii ATCC 32609; assay type: functional
Candida albicans [3] = assay: Antifungal activity against amphotericin-B-resistant Candida albicans ATCC 200955; assay type: functional
Aspergillus fumigatus [4] = assay: Antifungal activity against Aspergillus fumigatus ATCC 13073; assay type: functional
In short: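 Panel of 23 fungal strains assayed by the group's previously published protocol. Read-outs in μg/mL are the MIC and the MFC, the lowest concentration that kills the fungus. The highest concentration tested was 160 μg/mL, or 5 μg/mL for some agents.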

Aspergillus flavus [5] = assay: Antifungal activity against Aspergillus flavus ATCC 204304; assay type: functional
In short: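 Panel of 23 fungal strains assayed by the group's previously published protocol. Read-outs in μg/mL are the MIC and the MFC, the lowest concentration that kills the fungus.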

Aspergillus niger [6] = assay: Antifungal activity against Aspergillus niger ATCC 16404 at 5 ug/ml; assay type: functional, organism-based
Candida albicans [7] = assay: Antifungal activity against fluconazole-resistant Candida albicans isolate 17 isolated from AIDS patient; assay type: functional
Cryptococcus neoformans [8] = assay: Antifungal activity against Cryptococcus neoformans ATCC 90113; assay type: functional
In short: (§1)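 Read-outs were MIC and MFC, in μg/mL. MFC is the lowest concentration that kills the fungus.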

Candida albicans [9] = assay: Antifungal activity against Candida albicans ATCC 90028; assay type: functional; in short: as §1
Aspergillus fumigatus [10] = assay: Antifungal activity against Aspergillus fumigatus ATCC 90906; assay type: functional; in short: as §1
Aspergillus fumigatus [11] = assay: Antifungal activity against Aspergillus fumigatus ATCC 90906 at 20 ug/ml; assay type: functional, organism-based
[12] = Selectivity index of IC50 for african green monkey Vero cells to MFC for Cryptococcus neoformans ATCC 90113; assay type: toxicity, cell-based; conditions: read-out: Selectivity Index
In short: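 The index is the Vero cell cytotoxicity IC50 divided by the MFC against C. neoformans.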

Candida albicans [13] = assay: Antifungal activity against Candida albicans ATCC 90028 at 20 ug/ml; assay type: functional, organism-based
Cryptococcus neoformans [14] = assay: Antifungal activity against Cryptococcus neoformans ATCC 90113 at 20 ug/ml; assay type: functional, organism-based
Candida albicans [15] = assay: Antifungal activity against Candida albicans ATCC 14053; assay type: functional; in short: as §1
Candida albicans [16] = assay: Antifungal activity against Candida albicans ATCC 32354; assay type: functional
Aspergillus fumigatus [17] = assay: Antifungal activity against Aspergillus fumigatus ATCC 204305; assay type: functional
Candida albicans [18] = assay: Antifungal activity against fluconazole-resistant Candida albicans isolate 1 isolated from AIDS patient; assay type: functional
Candida albicans [19] = assay: Antifungal activity against amphotericin-B-resistant Candida albicans ATCC 200955 at 160 ug/ml; assay type: functional, organism-based
Candida albicans [20] = assay: Antifungal activity against Candida albicans ATCC 60193; assay type: functional
Nakaseomyces glabratus [21] = assay: Antifungal activity against intrinsically fluconazole-resistant Candida glabrata ATCC 90030; assay type: functional
Pichia kudriavzevii = assay: Antifungal activity against intrinsically fluconazole-resistant Candida krusei ATCC 6258; assay type: functional
Candida parapsilosis [22] = assay: Antifungal activity against Candida parapsilosis ATCC 22019; assay type: functional; conditions: Lodderomyces parapsilosis
Candida tropicalis [23] = assay: Antifungal activity against Candida tropicalis ATCC 750; assay type: functional
Aspergillus fumigatus [24] = assay: Antifungal activity against Aspergillus fumigatus ATCC 204305 at 160 ug/ml; assay type: functional, organism-based
Aspergillus fumigatus [25] = assay: Antifungal activity against Aspergillus fumigatus ATCC 90906 at 160 ug/ml; assay type: functional, organism-based
Aspergillus fumigatus [26] = assay: Antifungal activity against Aspergillus fumigatus ATCC 13073 at 160 ug/ml; assay type: functional, organism-based
Aspergillus flavus [27] = assay: Antifungal activity against Aspergillus flavus ATCC 204304 at 160 ug/ml; assay type: functional, organism-based
Aspergillus niger [28] = assay: Antifungal activity against Aspergillus niger ATCC 16404 at 160 ug/ml; assay type: functional, organism-based
Candida tropicalis [29] = assay: Antifungal activity against Candida tropicalis ATCC 750 at 160 ug/ml; assay type: functional, organism-based
Candida parapsilosis [30] = assay: Antifungal activity against Candida parapsilosis ATCC 22019 at 160 ug/ml; assay type: functional, organism-based
Nakaseomyces glabratus [31] = assay: Antifungal activity against intrinsically fluconazole-resistant Candida glabrata ATCC 90030 at 160 ug/ml; assay type: functional, organism-based
Candida albicans [32] = assay: Antifungal activity against Candida albicans ATCC 14053 at 160 ug/ml; assay type: functional, organism-based
Candida albicans [33] = assay: Antifungal activity against Candida albicans ATCC 60193 at 160 ug/ml; assay type: functional, organism-based
Candida albicans [34] = assay: Antifungal activity against Candida albicans ATCC 32354 at 160 ug/ml; assay type: functional, organism-based
Candida albicans [35] = assay: Antifungal activity against Candida albicans ATCC 90028 at 160 ug/ml; assay type: functional, organism-based
Candida albicans [36] = assay: Antifungal activity against fluconazole-resistant Candida albicans isolate 1 isolated from AIDS patient at 160 ug/ml; assay type: functional, organism-based
Candida albicans [37] = assay: Antifungal activity against fluconazole-resistant Candida albicans isolate 17 isolated from AIDS patient at 160 ug/ml; assay type: functional, organism-based

C[C@@H]1[C@H](O)[C@@H](C)/C=C/C=C/C=C/C=C/C=C/C=C/C=C/[C@H](O[C@@H]2O[C@H](C)[C@@H](O)[C@H](N)[C@@H]2O)C[C@@H]2O[C@](O)(C[C@@H](O)C[C@@H](O)[C@H](O)CC[C@@H](O)C[C@@H](O)CC(=O)O[C@H]1C)C[C@H](O)[C@H]2C(=O)O [AMPHOTERICIN B]
IC50 (Vero): 4.7 µg/mL (≈ 5.09 µM)
MFC (Cryptococcus neoformans [1]): 0.31 µg/mL (≈ 0.335 µM)
MIC (Cryptococcus neoformans [1]): 0.16 µg/mL (≈ 0.173 µM)
MFC [2]: 0.57 µg/mL (≈ 0.617 µM)
MIC [2]: 0.57 µg/mL (≈ 0.617 µM)
MIC (Candida albicans [3]): 1.88 µg/mL (≈ 2.03 µM)
MFC (Aspergillus fumigatus [4]): 10 µg/mL (≈ 10.8 µM)
MIC (Aspergillus fumigatus [4]): 1.5 µg/mL (≈ 1.62 µM)
MFC (Aspergillus flavus [5]): 5 µg/mL (≈ 5.41 µM)
Activity (Aspergillus niger [6]): inactive
MIC (Candida albicans [7]): 0.94 µg/mL (≈ 1.02 µM)

CCCCCCCCCCCCCCCCCCC1(O)C=CC2=[N+](C)CCCN21.[I-] (centres undefined)
MFC (Cryptococcus neoformans [8]): 1.97 µg/mL
MIC (Cryptococcus neoformans [8]): 1.61 µg/mL
MFC (Candida albicans [9]): 2.5 µg/mL
MIC (Candida albicans [9]): 2.5 µg/mL
MIC (Aspergillus fumigatus [10]): 10 µg/mL
Activity (Aspergillus fumigatus [11]): inactive
IC50 (Vero): 12.3 µg/mL
selectivity ratio [12]: 6

CCCCCCCCCCC1(O)C=CC2=[N+](C)CCCN21.[I-] (centres undefined)
Activity (Candida albicans [13]): inactive
MFC (Cryptococcus neoformans [8]): 10 µg/mL
MIC (Cryptococcus neoformans [8]): 10 µg/mL
MIC (Candida albicans [9]): 20 µg/mL
Activity (Aspergillus fumigatus [11]): inactive
IC50 (Vero): 21.3 µg/mL
selectivity ratio [12]: 2

CCCCCCC1(O)C=CC2=[N+](C)CCCN21.[I-] (centres undefined)
Activity (Candida albicans [13]): inactive
Activity (Cryptococcus neoformans [14]): inactive
Activity (Aspergillus fumigatus [11]): inactive
IC50 (Vero): > 25 µg/mL

CCCCCCCCCCCCCCC1(O)C=CC2=[N+](C)CCCN21.[I-] (centres undefined)
MFC (Cryptococcus neoformans [8]): 0.31 µg/mL
MIC (Cryptococcus neoformans [8]): 0.31 µg/mL
MIC (Candida albicans [9]): 1.88 µg/mL
MFC (Aspergillus fumigatus [10]): 5 µg/mL
MIC (Aspergillus fumigatus [10]): 1.88 µg/mL
IC50 (Vero): 16.5 µg/mL
selectivity ratio [12]: 53
MFC (Cryptococcus neoformans [1]): 0.31 µg/mL
MIC (Cryptococcus neoformans [1]): 0.23 µg/mL
MFC [2]: 0.63 µg/mL
MIC [2]: 0.63 µg/mL
MIC (Candida albicans [15]): 1.88 µg/mL
MFC (Candida albicans [16]): 10 µg/mL
MFC (Aspergillus fumigatus [17]): 10 µg/mL
MIC (Candida albicans [18]): 1.25 µg/mL
MFC (Candida albicans [7]): 2.5 µg/mL

CCCCCCCCCCCCCCCCC1(O)C=CC2=[N+](C)CCCN21.[I-] (centres undefined)
MFC (Cryptococcus neoformans [8]): 1.25 µg/mL
MIC (Cryptococcus neoformans [8]): 1.25 µg/mL
MFC (Candida albicans [9]): 2.5 µg/mL
MIC (Candida albicans [9]): 2.5 µg/mL
MFC (Aspergillus fumigatus [10]): 5 µg/mL
MIC (Aspergillus fumigatus [10]): 5 µg/mL
IC50 (Vero): 16 µg/mL
selectivity ratio [12]: 13

CCCCCCCCCCCCC1(O)C=CC2=[N+](C)CCCN21.[I-] (centres undefined)
MFC (Cryptococcus neoformans [8]): 0.63 µg/mL
MIC (Cryptococcus neoformans [8]): 0.63 µg/mL
MFC (Candida albicans [9]): 10 µg/mL
MIC (Candida albicans [9]): 7.5 µg/mL
MFC (Aspergillus fumigatus [10]): 10 µg/mL
MIC (Aspergillus fumigatus [10]): 5 µg/mL
IC50 (Vero): 18.3 µg/mL
selectivity ratio [12]: 29

OC(Cn1cncn1)(Cn1cncn1)c1ccc(F)cc1F [FLUCONAZOLE]
Activity (Candida albicans [19]): inactive
MFC (Cryptococcus neoformans [8]): 25 µg/mL (≈ 81.6 µM)
MIC (Cryptococcus neoformans [8]): 9.38 µg/mL (≈ 30.6 µM)
MIC (Candida albicans [9]): 0.51 µg/mL (≈ 1.67 µM)
MFC (Cryptococcus neoformans [1]): 12.5 µg/mL (≈ 40.8 µM)
MIC (Cryptococcus neoformans [1]): 3.91 µg/mL (≈ 12.8 µM)
MFC [2]: 50 µg/mL (≈ 163 µM)
MIC [2]: 50 µg/mL (≈ 163 µM)
MIC (Candida albicans [15]): 0.25 µg/mL (≈ 0.816 µM)
MIC (Candida albicans [20]): 0.2 µg/mL (≈ 0.653 µM)
MIC (Candida albicans [16]): 0.94 µg/mL (≈ 3.07 µM)
MIC (Candida albicans [3]): 0.35 µg/mL (≈ 1.14 µM)
MIC (Nakaseomyces glabratus [21]): 45 µg/mL (≈ 147 µM)
MFC (Pichia kudriavzevii): 80 µg/mL (≈ 261 µM)
MIC (Pichia kudriavzevii): 45 µg/mL (≈ 147 µM)
MIC (Candida parapsilosis [22]): 2.8 µg/mL (≈ 9.14 µM)
MIC (Candida tropicalis [23]): 13.1 µg/mL (≈ 42.8 µM)
Activity (Aspergillus fumigatus [24]): inactive
Activity (Aspergillus fumigatus [25]): inactive
Activity (Aspergillus fumigatus [26]): inactive
Activity (Aspergillus flavus [27]): inactive
Activity (Aspergillus niger [28]): inactive
Activity (Candida tropicalis [29]): inactive
Activity (Candida parapsilosis [30]): inactive
Activity (Nakaseomyces glabratus [31]): inactive
Activity (Candida albicans [32]): inactive
Activity (Candida albicans [33]): inactive
Activity (Candida albicans [34]): inactive
Activity (Candida albicans [35]): inactive
MIC (Candida albicans [18]): 10.4 µg/mL (≈ 33.9 µM)
Activity (Candida albicans [36]): inactive
Activity (Candida albicans [37]): inactive
